Screening data (PubChem BioAssay)
An excerpt weighted towards active compounds, which were near 2.2% of everything screened.
VIM-2 inh: VIM-2 metallo-beta-lactamase inhibitors, primary screen, biochemical, epi-absorbance readout, Pseudomonas aeruginosa enzyme. purified VIM-2, nitrocefin hydrolysis, epi-absorbance fluorescence. inhibition, % at 5.6 µM. 290,000 tested, 0.89% active;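 active = inhibition above the mean of all tested compounds plus 3 SD, cutoff set per screening run, cut at about 7.5% in these data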;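 also: red hydrolysis product quenches plate fluorescence so inhibitors raise well fluorescence; 0% = enzyme with DMSO and 100% = DMSO without enzyme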
GLD-1 RNA inh: GLD-1/TGE RNA complex disruptors, primary screen, biochemical, fluorescence polarization. purified GLD-1 + fluorescein TGE RNA. 320,000 tested, 0.44% active. Female germline-specific tumor suppressor gld-1 (Caenorhabditis elegans), Q17339. inhibition, % at 5.96 µM;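 active = percent inhibition above a per-plate cutoff, the plate mean of test compounds plus 3 SD, cut at about 30% in these data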;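 also: 0% = DMSO wells with GLD-1 and probe and 100% = wells lacking GLD-1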
IMP-1 inh: IMP-1 metallo-beta-lactamase inhibitors, primary screen, biochemical, epi-absorbance readout, Pseudomonas aeruginosa enzyme; purified IMP-1, nitrocefin hydrolysis, epi-absorbance fluorescence; inhibition, % at 5.6 µM; 290,000 tested, 0.45% active; AID 1556, 2009;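 active = inhibition above the mean plus 3 SD of all compounds in the same screening run, cut at about 4.5% in these data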;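 also: 0% = IMP-1 with DMSO and 100% = DMSO wells lacking enzyme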
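System: Purified IMP-1 | Read-out basis: Percent enzyme inhibition | Controls: IMP-1 with DMSO as 0%, enzyme-free DMSO as 100% | Replicates: One well per compound | Doses: 5.6 µM nominal single concentration | Detection: Epi-absorbance fluorescence, 480 nm excitation, 530 nm emission | Incubation: 25 °C, 15 min preincubation, 25 min reaction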
BCLXL inh: inhibitors of human Bcl-xL, primary screen, biochemical, fluorescence polarization, HTS; inhibition, % at 10.9 µM; GST-Bcl-xL / FITC-Bim BH3 peptide fluorescence polarization; Bcl-2-like protein 1 (Homo sapiens), Q07817; 320,000 tested, 0.7% active;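 active = inhibition above the mean of all tested compounds plus 3 SD, cutoff set per campaign, cut at about 30% in these data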;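 also: 0% = DMSO wells and 100% = unlabeled Bim-BH3 peptide competitor; inhibitors lower millipolarization by displacing the labeled peptide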
Target sequence (Q07817 whole entry, looked up): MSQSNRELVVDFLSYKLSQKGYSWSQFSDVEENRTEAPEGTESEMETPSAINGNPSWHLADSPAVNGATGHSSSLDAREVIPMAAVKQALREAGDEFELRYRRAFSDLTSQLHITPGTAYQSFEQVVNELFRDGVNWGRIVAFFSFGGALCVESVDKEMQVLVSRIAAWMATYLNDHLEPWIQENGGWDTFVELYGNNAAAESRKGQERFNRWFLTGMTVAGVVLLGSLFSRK
MEX-5 binding: MEX-5 zinc finger RNA-binding disruptors – biochemical, C. elegans, fluorescence polarization, MLPCN library, primary screen. MEX-5/FITC-TCR2 RNA binding; active compounds read low. activity score (negative = inhibition of binding), % at 10 µM. 300,000 tested, 0.38% active. AID 1832, 2009;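 active = inhibition past about -25% in most replicates, and total fluorescence under double the plate's negative control median, limit read from the data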;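 also: 0% = DMSO and -100% = 5 µM competing unlabeled TCR2 RNA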
Target sequence (Q9XUB2 whole entry, looked up): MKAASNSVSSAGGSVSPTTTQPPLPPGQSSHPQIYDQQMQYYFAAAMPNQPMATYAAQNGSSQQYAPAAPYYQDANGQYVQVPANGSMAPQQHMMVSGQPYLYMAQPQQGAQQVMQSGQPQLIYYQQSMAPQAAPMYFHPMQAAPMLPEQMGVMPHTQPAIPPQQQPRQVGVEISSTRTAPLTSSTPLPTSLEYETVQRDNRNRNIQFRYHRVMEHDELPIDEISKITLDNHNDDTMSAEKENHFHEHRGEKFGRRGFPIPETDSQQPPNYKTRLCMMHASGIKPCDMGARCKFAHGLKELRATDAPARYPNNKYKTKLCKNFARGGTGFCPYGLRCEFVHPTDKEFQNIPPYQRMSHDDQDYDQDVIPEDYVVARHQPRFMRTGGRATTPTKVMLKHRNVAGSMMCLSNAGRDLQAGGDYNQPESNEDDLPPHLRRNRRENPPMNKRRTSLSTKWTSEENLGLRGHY
EBV gp42 block: Epstein-Barr virus gp42 inhibitors, primary screen, biochemical, uHTS, fluorescence polarization. Fluorescence polarization binding assay, mP read-out. Glycoprotein 42 (Epstein-Barr virus (strain AG876)), Q1HVG2. 220,000 tested, 0.42% active. inhibition, % (tested at 21.74 µM); in the data active = inhibition above about 50%
Numbers without * were called inactive; ? = inconclusive; . = no result given.

SMILES | VIM-2 inh | GLD-1 RNA inh | IMP-1 inh | BCLXL inh | MEX-5 binding | EBV gp42 block
CCc1nc(NCc2cccnc2)c2oc3ccccc3c2n1 | 11.5* | 0.7 | -3.0 | 10.2 | 1.3 | 6.8
Cc1ccc(S(=O)(=O)NC(=O)NCC2CCN(S(=O)(=O)c3ccccc3)CC2)cc1 | 1.1 | 2.1 | 2.7 | 2.2 | -1.5 | .
CC(=O)NNC(=O)c1sc(=S)n2c1[nH]c(=O)c1sccc12 | 23.1* | 2.7 | -1.2 | 9.0 | -48.9* | 14.3
Cc1ccc2c(Cl)cc(Cl)c(OCC(=O)NC(=O)NCc3ccco3)c2n1 | -2.7 | 0.1 | -3.4 | 0.3 | -3.4 | -24.1
Cc1ccc2nc(-c3ccc(O)c(O)c3)cn2c1 | 2.2 | 9.4 | -4.2 | 22.6 | -48.3* | .
Cc1ccc(-c2nnn(CCC(=O)N3CCCCC3C)n2)cc1 (stereo not drawn) | -0.7 | -0.8 | -1.1 | 1.1 | -0.1 | -13.8
O=C(CC(C(=O)O)c1cccc(Cl)c1)c1ccccc1 (stereo not drawn) | 10.6* | 2.3 | -0.3 | 2.2 | 1.4 | .
C#CCOCCOCCOCCNc1nc(N2CCOCC2)nc(N2CCN(C(=O)[C@H](CO)n3cc([C@@H](N)C(C)C)nn3)CC2)n1 | . | -1.2 | . | . | . | .
Cc1nn(-c2ccccc2)c(Cl)c1/C=N/Nc1ccc(S(=O)(=O)Nc2ccccc2C(=O)O)cc1[N+](=O)[O-] | -1.2 | 7.7 | -2.5 | 23.3 | -0.1 | 73.0*
Cc1cc2oc(C(=O)Nc3ccc(S(N)(=O)=O)cc3)c(C)c2cc1Cl | -5.1 | 0.4 | -3.6 | 7.2 | 1.6 | -13.9
O=C(Oc1ccc2c(c1)O/C(=C\c1ccncc1)C2=O)c1cccs1 | 2.8 | 83.8* | 1.4 | 78.3* | -5.1 | 11.9
Cc1[nH]c(=O)[nH]c(=O)c1S(=O)(=O)Nc1ccc(Br)cc1F | -4.3 | . | -4.2 | . | 2.9 | .
O=C(NNC(=O)c1ncc(Cl)c(Cl)c1Cl)c1ccc(F)cc1 | -2.4 | -0.5 | -1.5 | -1.5 | -1.7 | .
O=C(O)c1ccc2c(=O)n3c(nc2c1)/C(=C/c1ccccc1Br)CC3 | -1.4 | 1.9 | -2.4 | 4.6 | 0.7 | .
O=C(NCCCN1CCN(c2cccc(Cl)c2)CC1)C1CCC(=O)N1Cc1ccccc1Cl (stereo not drawn) | 0.9 | . | 6.5* | . | -0.4 | -21.8
O=C(NCCCN1CCOCC1)c1cc2c([nH]c3ccccc32)c(-c2cccc(Br)c2)n1 | 12.2* | 1.2 | -3.2 | 1.1 | -1.0 | .
COc1cc(CNCc2ccccn2)ccc1OCc1ccc(Cl)c(Cl)c1 | 10.1* | -2.3 | -5.0 | 1.2 | 1.4 | -1.1
c1ccc(C2=NNC(c3ccccn3)=NN2)nc1 | 1.5 | 1.2 | -7.7 | 7.5 | -36.3* | .
Cc1ccc(CCNC(=O)C2CCCN(S(=O)(=O)c3cnc[nH]3)C2)cc1 (stereo not drawn) | 0.2 | 1.6 | 4.8* | 1.7 | 2.8 | -6.9
Cc1cc(C)c(S(=O)(=O)Nc2cc(SCC(=O)O)c(O)c3ccccc23)cc1C | 0.3 | 12.2 | -0.8 | 18.7 | -56.5* | -1.0
COCCNC(=O)C(c1cccs1)N(Cc1cccs1)C(=O)Cn1nnc2ccccc21 (stereo not drawn) | 0.5 | -0.4 | 4.6* | 0.6 | 0.2 | -21.8
CN1CCCC1CCNc1ccc2sc3ccccc3c(=O)c2c1 (stereo not drawn) | . | 38.5* | . | 32.9* | -5.0 | .
Cc1ccc(S(=O)(=O)N2CCN(CC(=O)Nc3ccc(N4CCOCC4)cc3)CC2)cc1C | -2.7 | 7.3 | -2.0 | 5.1 | 0.4 | 4.6
Cc1cc(C)c(C)c(S(=O)(=O)NCC(=O)Nc2ccccc2F)c1C | -3.7 | . | -4.2 | . | -4.2 | .
COC/C=C/C1=CC2=CC(=O)C(C)(OC(=O)c3cnc4ccccc4n3)C(=O)C2=CN1C1CCCCC1 (stereo not drawn) | -0.6 | 14.5 | -2.8 | 21.6 | -6.2 | .
SMILES | VIM-2 inh | GLD-1 RNA inh | IMP-1 inh | BCLXL inh | MEX-5 binding | EBV gp42 block
Nc1ccc2c3c(cccc13)CC2 | 2.2 | -27.5 | 3.1 | 38.4* | 2.3 | -19.6
N#CCc1cnc2ccccc2n1 | -1.1 | 59.9* | -0.5 | 81.7* | -2.1 | -5.5
Cc1ccc(S(=O)(=O)N2CCOCC2)cc1NC(=O)COc1cccc(Oc2ccccc2)c1 | . | 11.6 | . | 0.2 | -6.8 | .
CC(=O)c1ccc(OCCCC(=O)NNC(=O)c2ccccn2)cc1 | . | -1.9 | . | 6.5 | . | .
O=C(NCC1CCCO1)c1cccc2c1C(=O)c1ccc(N3CCC(Cc4ccccc4)CC3)cc1S2(=O)=O (stereo not drawn) | . | 6.2 | . | . | . | .
CCN(CC)S(=O)(=O)c1ccc(C(=O)/C=C/c2ccc(-c3ccc([N+](=O)[O-])cc3)o2)cc1 | -1.3 | -6.7 | -0.2 | -6.7 | -5.6 | 86.2*
COc1cccc(C2c3c(oc4ccc(F)cc4c3=O)C(=O)N2CCN2CCOCC2)c1OC (stereo not drawn) | 8.1* | -4.3 | 0.0 | 1.0 | -2.0 | -5.1
CCOC(=O)C1=C(CCc2ccccc2)NC(=O)NC1c1ccc(C#N)cc1 (stereo not drawn) | . | -1.1 | . | 1.2 | 0.7 | .
Cc1ccc(NC(=O)CN(C)C(=O)c2cccc(S(=O)(=O)NCc3cccs3)c2)cc1 | . | 3.0 | . | 0.6 | . | .
Cn1c(C(=O)NC2CC2)cc2c(=O)n(C)c3ccccc3c21 | 17.0* | -1.9 | -0.5 | 4.5 | 1.7 | -2.2
COc1ccc(N2C(=O)CC(Sc3ncccc3C(=O)O)C2=O)cc1 (stereo not drawn) | -0.3 | 2.6 | -3.0 | -0.5 | -6.7 | 1.9
CC1(C2CC2)NC(=O)N(CC(=O)N2CCN(S(=O)(=O)c3ccc(F)c(F)c3)CC2)C1=O (stereo not drawn) | . | 3.5 | . | -18.8 | . | .
C=CCn1c(C)c(/C=C/c2cc[n+](C)cc2)c2ccccc21 | 9.3* | 74.2* | 3.7 | -74.5 | ? | .
COc1cc(/C=C2\CCCc3c2nc2ccccc2c3C(=O)O)cc(OC)c1O | 2.9 | 6.9 | -2.0 | 14.9 | -10.8 | -6.0
CC(C)c1ccc(C2CC(=O)N3CN(C)CSC3=C2C#N)cc1 (stereo not drawn) | -1.3 | 0.2 | -4.0 | 3.2 | -0.6 | -25.1
COc1ccc(NC(=O)/C(=C\c2ccc(F)cc2)NC(=O)c2ccco2)cc1 | 0.5 | 4.0 | -2.1 | 1.6 | -0.7 | .
Fc1cccc(/C=N/Nc2nncc3ccccc23)c1 | -3.8 | -2.8 | -2.1 | -2.1 | -1.3 | .
c1ccc2c(c1)CCCN2Cc1nnnn1C1CCCC1 | -2.7 | 53.0* | -2.2 | 103.5* | -12.4 | -8.5
COc1cccc(-c2cc(C(=O)NCCCN3CCOCC3)no2)c1 | -2.6 | 5.2 | -2.9 | 3.2 | -1.7 | .
CCCOC(=O)C1=C(C)N(C)C(=O)NC1c1cc2c(cc1[N+](=O)[O-])OCO2 (stereo not drawn) | -1.5 | 15.3 | -1.9 | 42.5* | -3.3 | -23.4
Cc1ccc(NC2CCCN(C(=O)c3ccc(-n4ccnc4)cc3)C2)cc1C (stereo not drawn) | -2.0 | 9.4 | -4.2 | -2.6 | 1.3 | .
